This passage reports MIC and ED50 results from ChEMBL document CHEMBL1125434, “Preparation and in vitro and in vivo evaluation of quinolones with selective activity against gram-positive organisms” (1992).

Common to all, as to assay type: functional
One assay has as its system Acinetobacter. The experiment in a line: In vitro minimum inhibitory concentration against Acinetobacter CMX 669 using brain-heart infusion agar. In short, it runs like this:
(§1)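 Overnight cultures were grown in BHI broth at 36 °C. Twofold dilutions of a 2000 µg/mL stock were made in BHI agar, giving 200–0.005 µg/mL. Plates received about 10^4 organisms and were incubated for 18 h at 36 °C. MIC was the lowest concentration with no visible growth on the plate.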

A further assay relates to Enterococcus faecium. As to the kind of experiment: In vitro minimum inhibitory concentration against Enterococcus faecium ATCC 8043 using brain-heart infusion agar. In short, it runs like this: as §1
Another assay concerns Escherichia coli. As to the kind of experiment: In vitro minimum inhibitory concentration against Escherichia coli Juhl using brain-heart infusion agar. In a few lines:
as §1

A further assay has as its system Klebsiella aerogenes. As to the kind of experiment: In vitro minimum inhibitory concentration against Enterobacter aerogenes ATCC 13048 using brain-heart infusion agar. In short, it runs like this:
as §1

The subject of assay [1] is Klebsiella pneumoniae. The experiment in a line: In vitro minimum inhibitory concentration brain-heart infusion agar. In a few lines:
as §1

Assay [2] concerns Pseudomonas aeruginosa. As to the kind of experiment: Not Plasmodium species.
The subject of assay [3] is Pseudomonas aeruginosa. The experiment in a line: In vitro minimum inhibitory concentration against Pseudomonas aeruginosa A5007 using brain-heart infusion agar. In short, it runs like this:
as §1

Assay [4] deals with Staphylococcus aureus. The experiment in a line: In vitro minimum inhibitory concentration against Staphylococcus aureus ATCC 6538P using brain-heart infusion agar. In short, it runs like this:
as §1

The subject of assay [5] is Staphylococcus aureus. As to the kind of experiment: In vitro minimum inhibitory concentration against Staphylococcus aureus A 5177 using brain-heart infusion agar. In short, it runs like this: as §1
For assay [6], the system named is Staphylococcus aureus. As to the kind of experiment: In vitro minimum inhibitory concentration against Staphylococcus aureus CMX 553 using brain-heart infusion agar. In short, it runs like this: as §1
Assay [7] concerns Staphylococcus aureus. As to the kind of experiment: In vitro minimum inhibitory concentration against Staphylococcus aureus NCTC 10649 using brain-heart infusion agar. In short, it runs like this:
as §1

Assay [8] deals with Staphylococcus epidermidis. As to the kind of experiment: In vitro minimum inhibitory concentration against Staphylococcus epidermidis 3159 using brain-heart infusion agar. In short, it runs like this:
as §1

Another assay has as its system Streptococcus equinus. The experiment in a line: In vitro minimum inhibitory concentration against Streptococcus bovis A5169 using brain-heart infusion agar. In short, it runs like this:
as §1

The test system of another assay is Streptococcus agalactiae. The experiment in a line: In vitro minimum inhibitory concentration against Streptococcus agalactiae CMX 508 using brain-heart infusion agar. In short, it runs like this: as §1
A further assay has as its system Streptococcus pyogenes. The experiment in a line: In vitro minimum inhibitory concentration against Streptococcus pyogenes 930 using brain-heart infusion agar. In short, it runs like this: as §1
The subject of assay [9] is Klebsiella pneumoniae. As to the kind of experiment: In vitro minimum inhibitory concentration against Klebsiella pneumoniae 8045 using brain-heart infusion agar. In a few lines:
as §1

The test system of assay [10] is Pseudomonas aeruginosa. The experiment in a line: In vitro minimum inhibitory concentration against Pseudomonas aeruginosa K799 / WT using brain-heart infusion agar. In short, it runs like this:
as §1

Assay [11] has as its system Staphylococcus aureus. As to the kind of experiment: In vivo antibacterial activity against Staphylococcus aureus NCTC 10649 infected mouse by oral administration. In a few lines: (§2)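 Compound was given in water or in dilute NaOH diluted with water, orally or subcutaneously. The dose was split equally between 1 and 5 h post-infection. Groups were 10 mice at ≥3 dose levels. ED50 was calculated from day-6 cumulative mortality by the trimmed Logit method.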

In assay [12] the test system is Staphylococcus aureus. As to the kind of experiment: In vivo antibacterial activity against Staphylococcus aureus NCTC 10649 infected mouse by subcutaneous administration. Conditions: sc. In short, it runs like this:
as §2

The test system of assay [13] is Staphylococcus aureus. The experiment in a line: In vitro minimum inhibitory concentrationp against Staphylococcus aureus ATCC 6538P using brain-heart infusion agar. In a few lines:
as §1

In brackets after ≈: the same amount, converted by molar mass.

A word on the MIC: it is the lowest concentration that inhibits growth of the organism. High values mean a need for much substance, low ones inhibition by little substance. As for `O=C(O)c1cn(C2CC2)c2nc(N3CC/C(=N\O)C3)c(F)cc2c1=O`, the MIC in the assay on Acinetobacter was found to be 0.2 µg/mL (≈ 0.578 µM); against Enterococcus faecium, 0.39 µg/mL (≈ 1.13 µM); in the assay with Escherichia coli, 0.02 µg/mL (≈ 0.0578 µM); in the assay on Klebsiella aerogenes it was 0.2 µg/mL (≈ 0.578 µM); against Klebsiella pneumoniae [1], 0.05 µg/mL (≈ 0.144 µM); against Pseudomonas aeruginosa [2] it was 0.78 µg/mL (≈ 2.25 µM). For the same compound, the MIC was over 100 µg/mL with Pseudomonas aeruginosa [3]; 0.02 µg/mL (≈ 0.0578 µM) against Staphylococcus aureus [4]; 0.05 µg/mL (≈ 0.144 µM) against Staphylococcus aureus [5]; 0.05 µg/mL (≈ 0.144 µM) against Staphylococcus aureus [6]; 0.05 µg/mL (≈ 0.144 µM) with Staphylococcus aureus [7]; 0.05 µg/mL (≈ 0.144 µM) in assay [8]. Besides, the MIC in the assay with Streptococcus equinus amounted to 0.78 µg/mL (≈ 2.25 µM); against Streptococcus agalactiae it was 0.2 µg/mL (≈ 0.578 µM); with Streptococcus pyogenes, 0.39 µg/mL (≈ 1.13 µM).

For orientation: ED50 means the dose at which the effect has come halfway, by size or by number of responders. A higher ED50 goes with weaker potency. For `CO/N=C1\CCN(c2nc3c(cc2F)c(=O)c(C(=O)O)cn3-c2ccc(F)cc2F)C1`, the MIC was found to be 1.56 µg/mL (≈ 3.61 µM) against Acinetobacter; 0.39 µg/mL (≈ 0.902 µM) against Enterococcus faecium; 0.78 µg/mL (≈ 1.8 µM) in the assay on Escherichia coli; 3.1 µg/mL (≈ 7.17 µM) against Klebsiella aerogenes; 0.78 µg/mL (≈ 1.8 µM) against Klebsiella pneumoniae [9]; 6.2 µg/mL (≈ 14.3 µM) against Pseudomonas aeruginosa [10]. Further, the MIC against Pseudomonas aeruginosa [3] stood at 6.2 µg/mL (≈ 14.3 µM); in the assay on Staphylococcus aureus [4] it was 0.05 µg/mL (≈ 0.116 µM); against Staphylococcus aureus [5], 0.1 µg/mL (≈ 0.231 µM); in the assay with Staphylococcus aureus [6] it was 0.1 µg/mL (≈ 0.231 µM); in the assay on Staphylococcus aureus [7], 0.05 µg/mL (≈ 0.116 µM); in assay [8], 0.1 µg/mL (≈ 0.231 µM). Besides, the results for the MIC with Streptococcus equinus, against Streptococcus agalactiae and in the assay with Streptococcus pyogenes were 1.56 µg/mL (≈ 3.61 µM), 0.39 µg/mL (≈ 0.902 µM) and 0.78 µg/mL (≈ 1.8 µM), respectively. The ED50 in the assay on Staphylococcus aureus [11] is over 12 mg/kg; with Staphylococcus aureus [12], 4.7 mg/kg.

Regarding `O=C(O)c1cn(C2CC2)c2c(F)c(N3CCC(=NO)CC3)c(F)cc2c1=O`, the MIC in the assay on Acinetobacter worked out at 0.39 µg/mL (≈ 1.03 µM); with Enterococcus faecium, 0.2 µg/mL (≈ 0.53 µM); against Escherichia coli, 0.2 µg/mL (≈ 0.53 µM); against Klebsiella aerogenes, 0.39 µg/mL (≈ 1.03 µM); with Klebsiella pneumoniae [9], 0.1 µg/mL (≈ 0.265 µM); against Pseudomonas aeruginosa [10], 1.56 µg/mL (≈ 4.13 µM). Also, the MIC in the assay with Pseudomonas aeruginosa [3] came out at 3.1 µg/mL (≈ 8.22 µM); against Staphylococcus aureus [4], 0.01 µg/mL (≈ 0.0265 µM); with Staphylococcus aureus [5] it was 0.02 µg/mL (≈ 0.053 µM); against Staphylococcus aureus [6] it was 0.05 µg/mL (≈ 0.133 µM); against Staphylococcus aureus [7] it was 0.02 µg/mL (≈ 0.053 µM); in [8], 0.02 µg/mL (≈ 0.053 µM). For the same compound, the MIC was determined as 0.39 µg/mL (≈ 1.03 µM) against Streptococcus equinus, 0.2 µg/mL (≈ 0.53 µM) in the assay on Streptococcus agalactiae and 0.1 µg/mL (≈ 0.265 µM) in the assay with Streptococcus pyogenes. The values for the ED50 with Staphylococcus aureus [11] and with Staphylococcus aureus [12] were 3 mg/kg and 6.7 mg/kg, respectively.

On to `O=C(O)c1cn(-c2ccc(F)cc2F)c2nc(N3CCC(=NO)CC3)c(F)cc2c1=O`, for which the MIC was determined as 3.1 µg/mL (≈ 7.17 µM) against Acinetobacter; 1.56 µg/mL (≈ 3.61 µM) in the assay with Enterococcus faecium; 0.78 µg/mL (≈ 1.8 µM) in the assay with Escherichia coli; 3.1 µg/mL (≈ 7.17 µM) in the assay with Klebsiella aerogenes; 0.78 µg/mL (≈ 1.8 µM) against Klebsiella pneumoniae [9]; 6.2 µg/mL (≈ 14.3 µM) against Pseudomonas aeruginosa [10]. Moreover, the MIC against Pseudomonas aeruginosa [3] worked out at 12.5 µg/mL (≈ 28.9 µM); against Staphylococcus aureus [4], 0.05 µg/mL (≈ 0.116 µM); against Staphylococcus aureus [5] it was 0.1 µg/mL (≈ 0.231 µM); in the assay on Staphylococcus aureus [6], 0.2 µg/mL (≈ 0.463 µM); with Staphylococcus aureus [7], 0.1 µg/mL (≈ 0.231 µM); in [8], 0.2 µg/mL (≈ 0.463 µM). Also, the minimum inhibitory concentration (MIC) with Streptococcus equinus stood at 3.1 µg/mL (≈ 7.17 µM); against Streptococcus agalactiae, 0.78 µg/mL (≈ 1.8 µM); in the assay with Streptococcus pyogenes, 1.56 µg/mL (≈ 3.61 µM). For the same compound, the ED50 in the assay with Staphylococcus aureus [11] is over 8 mg/kg; in the assay with Staphylococcus aureus [12] it was over 2 mg/kg.

Consider `O=C(O)c1cn(-c2ccc(F)cc2F)c2cc(N3CC/C(=N/O)C3)c(F)cc2c1=O`, for which the MIC came to 0.39 µg/mL (≈ 0.934 µM) in the assay on Acinetobacter; 0.2 µg/mL (≈ 0.479 µM) against Enterococcus faecium; 0.2 µg/mL (≈ 0.479 µM) against Escherichia coli; 0.78 µg/mL (≈ 1.87 µM) against Klebsiella aerogenes; 0.2 µg/mL (≈ 0.479 µM) in the assay on Klebsiella pneumoniae [9]; 1.56 µg/mL (≈ 3.74 µM) against Pseudomonas aeruginosa [10]. For the same compound, the MIC in the assay on Pseudomonas aeruginosa [3] is 3.1 µg/mL (≈ 7.43 µM); with Staphylococcus aureus [4], under 0.05 µg/mL; against Staphylococcus aureus [5], under 0.05 µg/mL; in the assay on Staphylococcus aureus [6] it was under 0.05 µg/mL; in the assay with Staphylococcus aureus [7], under 0.05 µg/mL; in assay [8] it was under 0.05 µg/mL. The MIC against Streptococcus equinus stood at 0.39 µg/mL (≈ 0.934 µM); with Streptococcus agalactiae, 0.2 µg/mL (≈ 0.479 µM); in the assay with Streptococcus pyogenes, 0.2 µg/mL (≈ 0.479 µM). Besides, the ED50 in the assay with Staphylococcus aureus [11] was over 12 mg/kg; in the assay on Staphylococcus aureus [12], 4.1 mg/kg.

For `NC1CCN(c2cc3c(cc2F)c(=O)c(C(=O)O)cn3-c2ccc(F)cc2F)CC1`, the MIC came to 0.78 µg/mL (≈ 1.87 µM) in the assay with Acinetobacter; 0.78 µg/mL (≈ 1.87 µM) in the assay with Enterococcus faecium; 0.1 µg/mL (≈ 0.24 µM) against Escherichia coli; 0.39 µg/mL (≈ 0.934 µM) against Klebsiella aerogenes; 0.1 µg/mL (≈ 0.24 µM) with Klebsiella pneumoniae [9]; 0.78 µg/mL (≈ 1.87 µM) in the assay with Pseudomonas aeruginosa [10]. For the same compound, the minimal inhibitory concentration (MIC) came to 0.78 µg/mL (≈ 1.87 µM) in the assay with Pseudomonas aeruginosa [3]; 0.1 µg/mL (≈ 0.24 µM) against Staphylococcus aureus [13]; 0.39 µg/mL (≈ 0.934 µM) in the assay with Staphylococcus aureus [5]; 0.39 µg/mL (≈ 0.934 µM) against Staphylococcus aureus [6]; 0.39 µg/mL (≈ 0.934 µM) in [8]; 1.56 µg/mL (≈ 3.74 µM) in the assay with Streptococcus equinus. In addition, the MIC in the assay on Streptococcus agalactiae stood at 0.78 µg/mL (≈ 1.87 µM); in the assay with Streptococcus pyogenes it was 0.39 µg/mL (≈ 0.934 µM).
